Measured values as given in publication PMC9050161 (RSC Advances, 2020).

How the values were obtained:
HeLa cells = test: Toxicity of PI-103 in HeLa cells; format: cell-based, human; details: within the experimental concentrations (maximal 5 μM)
CYP1A2 = biological target: T1, CYP1A2 (Homo sapiens, UniProt P05177); test: Inhibition of CYP1A2; format: biochemical
T1 sequence (P05177 1-516): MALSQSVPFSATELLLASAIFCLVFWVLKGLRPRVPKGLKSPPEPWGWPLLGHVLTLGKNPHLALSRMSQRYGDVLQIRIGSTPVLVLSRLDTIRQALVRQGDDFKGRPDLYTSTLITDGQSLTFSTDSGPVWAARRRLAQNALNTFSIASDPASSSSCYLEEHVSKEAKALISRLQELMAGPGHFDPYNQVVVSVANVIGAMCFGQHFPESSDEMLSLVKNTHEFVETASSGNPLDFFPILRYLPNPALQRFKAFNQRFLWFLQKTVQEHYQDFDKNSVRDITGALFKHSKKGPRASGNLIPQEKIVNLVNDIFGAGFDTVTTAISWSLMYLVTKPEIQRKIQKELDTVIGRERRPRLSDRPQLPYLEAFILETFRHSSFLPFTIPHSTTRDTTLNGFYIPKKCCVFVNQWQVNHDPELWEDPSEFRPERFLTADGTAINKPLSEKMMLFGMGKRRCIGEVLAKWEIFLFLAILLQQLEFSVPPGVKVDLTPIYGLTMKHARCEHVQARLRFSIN
How it was run: (§1)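 Recombinant human CYPs at 0.05 mg mL−1 protein, each with its probe substrate near Km: ethoxyresorufin 1 μM (CYP1A1), phenacetin 100 μM (CYP1A2), nifedipine 40 μM (CYP3A4, 3A5). Incubated at 37 °C without (control) or with test compound at 1, 10 and 100 μM. Supernatant analysed by UHPLC-TQD-MS; activity relative to control; triplicate.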

CYP2A6 = CYP2A6 (Homo sapiens, UniProt P11509); test: Inhibition of CYP2A6; format: biochemical; details: PI-103 1, 10 and 100 μM
How it was run: (§2)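 Recombinant human CYPs at 0.1 mg mL−1 protein, each with its probe substrate near Km: coumarin 100 μM (2A6), bupropion 100 μM (2B6), paclitaxel 60 μM (2C8), tolbutamide 200 μM (2C9), mephenytoin 100 μM (2C19), chlorzoxazone 200 μM (2E1). Incubated at 37 °C with or without test compound at 1, 10 or 100 μM. UHPLC-TQD-MS read-out; triplicate.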

CYP2C8 = CYP2C8 (Homo sapiens, UniProt P10632); test: Inhibition of CYP2C8; format: biochemical; details: PI-103 1, 10 and 100 μM
How it was run: as §2

CYP2C9 = CYP2C9 (Homo sapiens, UniProt P11712); test: Inhibition of CYP2C9; format: biochemical
How it was run: as §2

CYP3A4 = CYP3A4 (Homo sapiens, UniProt P08684); test: Inhibition of CYP3A4; format: biochemical; details: PI-103 1, 10 and 100 μM
How it was run: as §1

UGT1A3 = biological target: T2, UGT1A3 (Homo sapiens, UniProt P35503); test: Inhibition of UGT1A3; format: biochemical
T2 sequence (P35503 29-534): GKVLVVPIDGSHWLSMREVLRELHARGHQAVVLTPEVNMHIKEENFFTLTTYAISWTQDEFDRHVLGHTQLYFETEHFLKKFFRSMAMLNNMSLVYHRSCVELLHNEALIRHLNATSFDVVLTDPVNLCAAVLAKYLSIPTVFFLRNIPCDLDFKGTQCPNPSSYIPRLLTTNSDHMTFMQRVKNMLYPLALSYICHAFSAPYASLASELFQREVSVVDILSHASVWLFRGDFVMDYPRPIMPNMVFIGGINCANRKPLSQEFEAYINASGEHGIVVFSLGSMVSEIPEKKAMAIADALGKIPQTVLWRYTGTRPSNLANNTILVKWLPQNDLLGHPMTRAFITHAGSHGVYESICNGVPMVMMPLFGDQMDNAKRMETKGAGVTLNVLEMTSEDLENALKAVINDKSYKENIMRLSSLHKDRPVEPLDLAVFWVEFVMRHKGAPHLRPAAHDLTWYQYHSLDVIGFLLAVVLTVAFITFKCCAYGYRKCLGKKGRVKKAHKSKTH
How it was run: (§3)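 Recombinant human UGTs screened with probe substrates: β-estradiol for UGT1A1, propofol for 1A9, and 4-methylumbelliferone for 1A3, 1A6, 1A7, 1A8, 1A10, 2B4, 2B7, 2B10, 2B15 and 2B17. Incubated at 37 °C without (control) or with test compound at 1, 10 or 100 μM. Glucuronide formation measured relative to control; triplicate.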

UGT1A8 = UGT1A8 (Homo sapiens, UniProt Q9HAW9); test: Inhibition of UGT1A8; format: biochemical; details: PI-103 1, 10 and 100 μM
How it was run: as §3

UGT1A9 = UGT1A9 (Homo sapiens, UniProt O60656); test: Inhibition of UGT1A9; format: biochemical
How it was run: as §3

UGT2B4 = UGT2B4 (Homo sapiens, UniProt P06133); test: Inhibition of UGT2B4; format: biochemical; details: PI-103 1, 10 and 100 μM
How it was run: as §3

UGT2B7 = biological target: T3, UGT2B7 (Homo sapiens, UniProt P16662); test: Inhibition of UGT2B7; format: biochemical
T3 sequence (P16662 24-529): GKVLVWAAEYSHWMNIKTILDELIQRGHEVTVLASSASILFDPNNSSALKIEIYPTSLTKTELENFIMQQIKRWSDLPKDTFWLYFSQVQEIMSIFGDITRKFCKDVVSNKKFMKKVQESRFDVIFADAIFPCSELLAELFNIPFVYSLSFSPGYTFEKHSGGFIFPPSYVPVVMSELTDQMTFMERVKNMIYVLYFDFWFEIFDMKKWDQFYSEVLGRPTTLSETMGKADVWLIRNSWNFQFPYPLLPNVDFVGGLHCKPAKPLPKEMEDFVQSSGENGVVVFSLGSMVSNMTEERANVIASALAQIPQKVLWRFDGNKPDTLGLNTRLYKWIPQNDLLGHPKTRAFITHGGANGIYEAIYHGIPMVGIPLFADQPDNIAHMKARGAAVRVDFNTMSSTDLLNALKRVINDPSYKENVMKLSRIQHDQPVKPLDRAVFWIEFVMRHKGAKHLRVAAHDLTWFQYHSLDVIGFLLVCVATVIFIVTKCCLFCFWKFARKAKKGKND
How it was run: as §3

UGT2B17 = UGT2B17 (Homo sapiens, UniProt O75795); test: Inhibition of UGT2B17; format: biochemical; details: PI-103 1, 10 and 100 μM
How it was run: as §3

p110β = details: cited from earlier work
[1] = system: normal hematopoietic progenitors; details: cited from earlier work

Chain of CYP2C9 (P11712 whole entry): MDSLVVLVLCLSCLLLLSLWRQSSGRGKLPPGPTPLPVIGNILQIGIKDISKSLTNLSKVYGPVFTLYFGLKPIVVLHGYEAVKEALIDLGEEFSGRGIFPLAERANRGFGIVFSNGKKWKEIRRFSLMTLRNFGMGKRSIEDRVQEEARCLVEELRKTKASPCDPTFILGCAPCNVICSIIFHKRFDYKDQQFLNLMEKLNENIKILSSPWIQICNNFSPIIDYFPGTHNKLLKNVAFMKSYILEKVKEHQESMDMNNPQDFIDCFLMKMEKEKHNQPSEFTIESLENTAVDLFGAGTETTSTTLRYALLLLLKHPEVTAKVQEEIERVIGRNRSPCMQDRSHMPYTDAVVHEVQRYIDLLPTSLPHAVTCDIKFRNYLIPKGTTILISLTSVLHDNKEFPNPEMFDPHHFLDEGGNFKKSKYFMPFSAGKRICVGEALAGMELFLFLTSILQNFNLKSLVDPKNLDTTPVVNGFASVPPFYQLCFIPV
Chain of CYP2A6 (P11509 whole entry): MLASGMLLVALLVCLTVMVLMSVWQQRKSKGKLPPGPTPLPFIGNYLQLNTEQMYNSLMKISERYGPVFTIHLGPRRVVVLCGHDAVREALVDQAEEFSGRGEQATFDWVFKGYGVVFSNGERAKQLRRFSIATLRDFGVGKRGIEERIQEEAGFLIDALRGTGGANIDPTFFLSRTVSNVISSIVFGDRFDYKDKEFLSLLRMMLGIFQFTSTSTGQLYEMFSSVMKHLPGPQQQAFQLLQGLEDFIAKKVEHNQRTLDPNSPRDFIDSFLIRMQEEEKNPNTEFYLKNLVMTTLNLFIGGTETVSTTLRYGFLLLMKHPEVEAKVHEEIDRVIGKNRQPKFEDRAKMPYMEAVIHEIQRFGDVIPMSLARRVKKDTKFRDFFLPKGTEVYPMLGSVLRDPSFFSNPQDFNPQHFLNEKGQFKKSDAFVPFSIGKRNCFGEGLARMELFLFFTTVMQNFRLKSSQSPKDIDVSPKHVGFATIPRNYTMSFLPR
Chain of UGT2B17 (O75795 24-530): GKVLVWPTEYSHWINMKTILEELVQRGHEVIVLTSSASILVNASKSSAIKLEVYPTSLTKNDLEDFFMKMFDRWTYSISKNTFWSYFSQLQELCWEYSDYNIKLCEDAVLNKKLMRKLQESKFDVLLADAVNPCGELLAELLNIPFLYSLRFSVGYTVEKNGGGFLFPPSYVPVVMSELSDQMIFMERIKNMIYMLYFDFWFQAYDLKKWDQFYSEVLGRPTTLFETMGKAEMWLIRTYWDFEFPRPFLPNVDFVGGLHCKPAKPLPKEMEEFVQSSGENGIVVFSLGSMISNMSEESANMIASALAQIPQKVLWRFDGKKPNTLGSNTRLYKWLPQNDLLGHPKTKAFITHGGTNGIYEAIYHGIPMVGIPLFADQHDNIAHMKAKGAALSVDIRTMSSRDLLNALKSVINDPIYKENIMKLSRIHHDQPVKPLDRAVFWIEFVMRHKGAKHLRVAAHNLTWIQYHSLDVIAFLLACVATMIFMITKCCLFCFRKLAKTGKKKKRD
Chain of UGT1A8 (Q9HAW9 26-530): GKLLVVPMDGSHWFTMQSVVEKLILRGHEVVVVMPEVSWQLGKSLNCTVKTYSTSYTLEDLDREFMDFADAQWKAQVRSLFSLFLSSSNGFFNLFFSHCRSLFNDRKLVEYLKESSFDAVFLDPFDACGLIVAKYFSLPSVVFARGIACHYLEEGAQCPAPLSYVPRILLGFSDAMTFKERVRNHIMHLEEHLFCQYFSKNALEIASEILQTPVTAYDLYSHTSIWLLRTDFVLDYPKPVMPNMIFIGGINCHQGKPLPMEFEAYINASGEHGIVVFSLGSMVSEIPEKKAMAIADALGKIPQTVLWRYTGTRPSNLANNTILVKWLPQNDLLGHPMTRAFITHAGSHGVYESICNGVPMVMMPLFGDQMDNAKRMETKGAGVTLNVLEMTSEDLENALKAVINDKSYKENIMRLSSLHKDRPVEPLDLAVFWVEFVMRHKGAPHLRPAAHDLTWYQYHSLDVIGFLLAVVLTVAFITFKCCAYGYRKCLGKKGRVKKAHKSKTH
Chain of CYP3A4 (P08684 whole entry): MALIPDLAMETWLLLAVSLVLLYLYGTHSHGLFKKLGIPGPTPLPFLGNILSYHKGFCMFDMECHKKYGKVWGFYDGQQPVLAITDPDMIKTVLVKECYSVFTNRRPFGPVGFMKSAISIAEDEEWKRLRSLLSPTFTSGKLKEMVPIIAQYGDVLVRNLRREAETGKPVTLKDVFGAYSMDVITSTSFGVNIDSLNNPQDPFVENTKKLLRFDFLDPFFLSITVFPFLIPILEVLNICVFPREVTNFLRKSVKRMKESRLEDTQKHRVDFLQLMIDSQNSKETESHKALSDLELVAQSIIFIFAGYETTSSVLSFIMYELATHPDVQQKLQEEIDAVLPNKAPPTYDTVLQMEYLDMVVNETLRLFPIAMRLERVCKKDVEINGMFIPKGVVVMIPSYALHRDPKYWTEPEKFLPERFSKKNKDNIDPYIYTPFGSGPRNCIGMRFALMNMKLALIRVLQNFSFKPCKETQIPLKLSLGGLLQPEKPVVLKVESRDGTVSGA
Chain of CYP2C8 (P10632 whole entry): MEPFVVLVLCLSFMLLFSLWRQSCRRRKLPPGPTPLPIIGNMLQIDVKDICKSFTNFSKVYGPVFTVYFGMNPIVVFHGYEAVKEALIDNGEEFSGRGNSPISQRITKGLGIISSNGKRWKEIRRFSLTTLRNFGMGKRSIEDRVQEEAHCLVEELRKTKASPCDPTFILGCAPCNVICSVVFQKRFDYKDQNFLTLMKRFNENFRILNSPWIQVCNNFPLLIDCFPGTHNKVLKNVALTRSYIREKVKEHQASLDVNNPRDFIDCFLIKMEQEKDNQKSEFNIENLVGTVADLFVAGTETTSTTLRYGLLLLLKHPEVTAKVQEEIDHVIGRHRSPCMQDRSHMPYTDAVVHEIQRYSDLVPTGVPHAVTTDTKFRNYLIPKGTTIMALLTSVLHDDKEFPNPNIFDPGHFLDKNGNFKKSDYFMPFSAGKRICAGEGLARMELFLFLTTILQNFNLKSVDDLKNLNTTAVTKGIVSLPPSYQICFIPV
Chain of UGT1A9 (O60656 26-530): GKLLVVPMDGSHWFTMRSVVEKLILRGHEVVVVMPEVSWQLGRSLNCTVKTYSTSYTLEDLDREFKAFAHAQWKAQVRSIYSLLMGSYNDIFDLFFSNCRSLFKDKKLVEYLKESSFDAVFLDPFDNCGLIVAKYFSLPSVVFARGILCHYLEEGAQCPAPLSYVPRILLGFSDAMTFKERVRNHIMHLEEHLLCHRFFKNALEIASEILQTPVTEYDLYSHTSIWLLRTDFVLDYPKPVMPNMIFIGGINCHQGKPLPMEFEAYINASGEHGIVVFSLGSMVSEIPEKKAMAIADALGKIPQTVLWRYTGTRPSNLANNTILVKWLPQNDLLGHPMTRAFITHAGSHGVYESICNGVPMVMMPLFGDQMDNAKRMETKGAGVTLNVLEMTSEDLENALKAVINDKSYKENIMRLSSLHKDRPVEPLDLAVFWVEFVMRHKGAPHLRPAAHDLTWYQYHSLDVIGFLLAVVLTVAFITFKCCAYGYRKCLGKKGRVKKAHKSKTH
Chain of UGT2B4 (P06133 24-528): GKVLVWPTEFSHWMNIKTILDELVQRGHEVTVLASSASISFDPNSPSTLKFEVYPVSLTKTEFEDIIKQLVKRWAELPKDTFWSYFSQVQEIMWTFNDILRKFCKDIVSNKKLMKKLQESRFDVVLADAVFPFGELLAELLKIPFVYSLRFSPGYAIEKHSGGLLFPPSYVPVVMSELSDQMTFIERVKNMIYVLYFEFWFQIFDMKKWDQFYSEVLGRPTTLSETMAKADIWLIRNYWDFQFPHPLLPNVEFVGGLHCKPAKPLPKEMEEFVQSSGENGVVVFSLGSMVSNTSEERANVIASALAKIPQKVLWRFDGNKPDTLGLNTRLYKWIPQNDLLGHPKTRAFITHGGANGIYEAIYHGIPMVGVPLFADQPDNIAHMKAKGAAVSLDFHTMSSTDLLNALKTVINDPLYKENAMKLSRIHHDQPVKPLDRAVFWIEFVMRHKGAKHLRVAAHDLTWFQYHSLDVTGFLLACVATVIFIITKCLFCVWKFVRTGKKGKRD

In the case of `Oc1cccc(-c2nc(N3CCOCC3)c3oc4ncccc4c3n2)c1` [PI-103], the “toxicity in HeLa cells” value (HeLa cells) is reported as “no significant toxicities”, the IC50 (CYP1A2) is reported as 370 ± 40 nM and the Ki (CYP1A2) is reported as 380 ± 30 nM. For the same molecule, the residual activity (CYP1A2; CYP1A2, 100 μM PI-103) was 8.63 % of the negative control, the Type of inhibition (CYP1A2; CYP1A2, phenacetin) was “Noncompetitive” and the inhibitory effect (CYP2A6) was “negligible or weak”. The inhibitory effect (CYP2C8) was “negligible or weak”, the IC50 (CYP2C9) was 1160 ± 150 nM and the Ki (CYP2C9) was 560 ± 120 nM. The residual activity (CYP2C9; CYP2C9, 100 μM PI-103) was 14.22 % of the negative control, the Type of inhibition (CYP2C9; CYP2C9, tolbutamide) was “Mixed-type” and the α (CYP2C9; CYP2C9, tolbutamide, mixed-type model (selected)) was 2.45 ± 0.94. The inhibitory effect (CYP3A4) was “negligible or weak”, the IC50 (UGT1A3) was 6.89 ± 0.73 µM and the Ki (UGT1A3) was 2580 ± 840 nM. The Type of inhibition (UGT1A3; UGT1A3, 4-MU) was “Mixed-type”, the α (UGT1A3; UGT1A3, 4-MU, mixed-type model (selected)) was 2.97 ± 1.61 and the inhibitory effect (UGT1A8) was “negligible”. The IC50 (UGT1A9) was 16.6 ± 1.29 µM, the inhibitory effect (UGT2B4) was “negligible” and the IC50 (UGT2B7) was 1590 ± 210 nM. For the same molecule, the Ki (UGT2B7) was 1350 ± 150 nM, the Type of inhibition (UGT2B7; UGT2B7, 4-MU) was “Noncompetitive” and the inhibitory effect (UGT2B17) was “negligible”. The IC50 (p110β) was 88 nM and the “impact on normal hematopoietic progenitors” value [1] was “little impact”.
